# Source: PubChem (several laboratories)
# rCAG binder: r(CAG) repeat RNA binding | TO-PRO-1 dye displacement fluorescence | inhibition, % at 3 µM | 370,000 compounds, 1.3% hits | AID 651821;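 active means inhibition above the plate cutoff, the mean of all test compounds on that plate plus 3 SD, cut at about 35% in these data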;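 further: 0% = DMSO alone and 100% = 100 µM mitoxantrone as full dye displacement; higher means more dye released from RNA so lower well fluorescence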
# LMPTP block: blocks human LMPTP phosphatase; P24666; recombinant LMPTP-A, OMFP fluorogenic substrate, fluorescence intensity; inhibition, % at 20 µM; 360,000 compounds, 0.22% hits;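 active means compounds that cut the enzyme signal by at least half of the control window in the single-dose screen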;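 further: plate controls were DMSO wells with enzyme plus substrate for no effect and substrate without enzyme for full effect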
# Target sequence (P24666 whole entry, looked up): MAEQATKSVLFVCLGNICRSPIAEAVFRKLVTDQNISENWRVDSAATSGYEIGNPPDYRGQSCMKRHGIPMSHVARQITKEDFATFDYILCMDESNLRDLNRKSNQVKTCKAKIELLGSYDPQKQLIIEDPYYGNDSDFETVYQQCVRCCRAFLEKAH
#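 Assay system: LMPTP-A phosphatase enzyme | Input: 0.625 nM enzyme | Also added: Fluorogenic phosphatase substrate OMFP at 400 µM final | Compound dosing: One test concentration per compound, 20 µM, with 3% DMSO overall | Schedule: 50 min enzyme reaction at room temperature, protected from light | Signal: Fluorescence intensity | Benchmarks: no-enzyme and uninhibited controls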
# NadD inh: blocks S. aureus nicotinate mononucleotide adenylyltransferase | purified NadD enzyme, colorimetric absorbance read-out | inhibition, % at 20 µM | 360,000 compounds, 0.78% hits | AID 602399; in the data active means inhibition above about 26%
# STEP block: blocks human striatal-enriched tyrosine phosphatase. P54829. 360,000 compounds, 0.25% hits. recombinant STEP, OMFP fluorogenic substrate, fluorescence. inhibition, % at 20 µM. AID 588621;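 active means inhibition at 20 µM, scaled per plate between control wells, above about 37%, limit read from the data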;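 further: 0% = DMSO with enzyme and substrate and 100% = substrate only without enzyme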
#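 System: isolated STEP enzyme; schedule: 20 min enzyme reaction at room temperature, protected from light; medium: Bis-Tris buffer pH 6.0, 2.5 mM DTT, 0.005% Tween 20; signal: fluorescence, 480/540 nm; dosing: single compound dose of 20 µM, 1% DMSO final; also added: OMFP substrate, 25 µM final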
# Scp1 inh: Scp-1 (human) phosphatase inhibition; Recombinant Scp1, phosphopeptide, malachite green phosphate absorbance; inhibition, % at 20 µM; 340,000 compounds, 0.88% hits; AID 493091;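 active means inhibition above about 50% at 20 µM, limit read from the data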;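 further: plate controls were DMSO wells with enzyme for no effect and wells lacking enzyme for full effect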
# Target sequence (Q9GZU7 76-261 limits assumed): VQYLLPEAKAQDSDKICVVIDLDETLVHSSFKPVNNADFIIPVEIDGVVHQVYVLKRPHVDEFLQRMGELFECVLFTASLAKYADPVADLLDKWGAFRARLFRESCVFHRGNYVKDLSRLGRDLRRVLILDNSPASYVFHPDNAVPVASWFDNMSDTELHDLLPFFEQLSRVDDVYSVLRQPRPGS
#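 assay system = SCP-1 phosphatase catalytic domain, residues 76-261 | buffer or medium = 50 mM Tris acetate pH 5.5, 0.005% Tween-20, 10 mM MgCl2 | incubation = enzyme reaction 45 min at room temperature, colour 5 min, stabilisation 30 min | signal = Phosphate-binding colour reagent, absorbance read at 630 nm | measure = % inhibition at 20 µM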
# NadD conf: confirmation of Staphylococcus aureus NadD inhibitors; shares compounds with NadD inh; purified S. aureus NadD, colorimetric enzyme assay; inhibition, % at 20 µM; 2,000 compounds, 13% hits; AID 624309; in the data active means inhibition mostly above about 42%, no sharp cut-off; inactive means mostly below about 42%
# * = called active by the depositor; / = no result shown. A selection: hits, their analogues and other compounds. The true share with any hit is near 2.6%.
SMILES,rCAG binder,LMPTP block,NadD inh,STEP block,Scp1 inh,NadD conf
O=C(c1cccs1)n1ccc2ccc(-c3ccc4ccn(C(=O)c5cccs5)c4c3)cc21,14,/,/,/,/,/
O=C(CCCN1C(=O)/C(=C\c2cccs2)SC1=S)Nc1ccc(O)cc1,9,1,-1,0,34,/
COC(=O)[C@]12C[C@H](CC(=O)NCc3ccc(OC)c(OC)c3)C(=O)N(Cc3ccco3)C1=C[C@H](COCc1ccccc1)O[C@@H]2C,7,/,/,/,/,/
COc1cc(/C=C2\SC(=O)N(Cc3ccc(F)cc3)C2=O)cc([N+](=O)[O-])c1O,8,40,38*,20,40,4
COC(=O)[C@]12C[C@H](CC(=O)NCC34CC5CC(CC(C5)C3)C4)C(=O)N(CCc3ccc(OC)c(OC)c3)C1=C[C@H](COCc1ccccc1)O[C@@H]2C,10,/,/,/,/,/
CC(C)CNC(=O)OCc1cn(Cc2cccc(Cl)c2)nn1,0,/,/,/,/,/
CC(=O)CC[C@@H]1CC[C@]2(CCCN(C(=O)C3CCCC3)C2)O1,-1,/,/,/,/,/
O=C(Nc1ccc(Cl)cc1)Nc1ccccc1C(=O)O,14,0,-1,-5,-4,/
Cn1c(N)c(C(=O)COC(=O)c2cc(-c3ccccc3)nc3ccccc23)c(=O)n(Cc2ccccc2)c1=O,/,0,29*,-1,2,4
Cc1ccc(C)c(NC(=O)C(OC(=O)c2ccc(CO)cc2)c2ccccc2)c1 (centres undefined),-3,0,-6,4,28,/
O=C(NCC(F)(F)F)c1ccc(S(=O)(=O)Nc2ccccc2N2CCCC2)cc1,8,4,40*,2,-7,11
COc1cccc(C(=O)N[C@H](C(=O)N2CCC[C@H]2C(=O)NCCc2ccccc2Cl)c2ccccc2)c1,0,/,/,/,/,/
CC(C)N(Cc1cn(Cc2ccccc2)nn1)S(=O)(=O)c1ccccc1Br,5,/,/,/,/,/
COc1cc2cccc(OC)c(=O)c2c(O)c1OC,-4,0,7,2,-4,/
COc1ccccc1C1C(C(C)=O)=C(C)N=c2s/c(=C\c3cc(OC)c(OC)c(OC)c3)c(=O)n21 (centres undefined),2,1,-4,0,2,/
C/C(CC1CC(COCC(C)C)OC1=O)=N\Nc1nc(-c2ccccc2)cs1 (centres undefined),21,1,28*,0,-4,13
Cc1ccc(C)c(Nc2nc3ccc(C)cc3n3cnnc23)c1,3,0,-9,-1,4,/
Cc1ccc(CNC(=O)c2ccc(N3CCC4(CC3)CC(c3ccccc3)=NO4)c(NC(=O)c3ccc(Br)cc3)c2)cc1,11,2,36*,6,-4,13
CC(C)C[C@H]1CNC(=S)N1C[C@H]1CCCN1C[C@H](CC(C)C)N1C[C@H](Cc2ccc(O)cc2)N(CC2CCCCC2)C1=S,6,7,41*,/,/,11
CCc1ccc(C(=O)COC(=O)c2cccc(N3C(=O)c4c(C)nc5ccccc5c4C3=O)c2)cc1,10,0,36*,6,14,3
Oc1c(C=C2N=c3ccccc3=N2)sc(=S)n1-c1ccc2ccccc2c1,6,3,15,1,-7,/
CC(=O)C1=C(C)N(Cc2ccc(Cl)cc2)C(=S)NC1c1cccc(Br)c1 (centres undefined),4,/,/,/,/,/
COc1ccc(/C=N/n2c(-c3cc(C)[nH]n3)n[nH]c2=S)cc1OC,-3,-3,-2,2,1,/
Clc1ccc(Cn2c(/C=C/c3ccco3)nc3ccccc32)cc1,13,9,34*,0,0,43
NC(=O)COC(=O)c1ccc(Cl)c(S(=O)(=O)N(Cc2ccccc2)c2ccc(Cl)cc2)c1,5,3,-5,2,-13,/
SMILES,rCAG binder,LMPTP block,NadD inh,STEP block,Scp1 inh,NadD conf
Cc1c([N+](=O)[O-])cc(N2C(=O)C=CC2=O)cc1[N+](=O)[O-],/,24,42*,6,5,57*
COc1ccc(/C=C/C(=O)NC(=S)Nc2ccc(S(=O)(=O)N=C(N)N)cc2)cc1OC,16,5,30*,1,4,-3
CN(CCO)c1ccc2c(c1)Oc1ccccc1CN(Cc1cn(Cc3ccc(F)cc3)nn1)S2(=O)=O,1,/,/,/,/,/
Cc1cc2cc(CNC(=S)Nc3ccc(OC(F)(F)F)cc3)ccc2[nH]1,26,1,32*,0,6,-1
O=C(OC12CCCN(C1)/C(=C/c1ccncc1)C2)c1ccccc1 (centres undefined),3,/,/,/,/,/
Cc1ccc2[nH]c(=O)c(C3C(C#N)=C(N)Oc4c3ccc3cccnc43)cc2c1 (centres undefined),17,1,45*,3,-18,21
O=C(Nc1ccc(F)cc1)N[C@@H]1C[C@@H]2O[C@H](CO)CC[C@@H]2O[C@@H]1CCc1ccc(C2=CCCC2)cc1,4,/,/,/,/,/
COc1cccc(/C=N/NC(=O)c2ccc(-c3ccccc3)cc2)c1O,9,14,15,1,0,/
O=C(N/N=C/c1c[nH]c2ccccc12)c1cc(-c2ccc(-c3ccccc3)cc2)n[nH]1,13,0,50*,-1,-8,47*
Oc1ccc(-c2nc3ccccc3s2)c(O)c1,12,4,-2,-4,-13,/
Cc1ccc(C)c(S(=O)(=O)c2c(N)n(/N=C/c3ccco3)c3nc4ccccc4nc23)c1,33,4,32*,2,4,1
CCOc1ccc(S(=O)(=O)Nc2nc3ccccc3nc2-n2ccc(=NC(=O)c3cccs3)cc2)cc1,7,5,26*,-5,11,4
Cn1c(=O)c(C(=O)Nc2ccccc2S(N)(=O)=O)c(O)c2ccccc21,12,1,-5,1,-7,/
COc1ccc(C(C)(C)C)cc1N1C(=O)[C@@H]2CSCCS(=O)(=O)N2C1=O,8,/,/,/,/,/
COc1ccccc1-c1cc(C(=O)N/N=C/C=C/c2ccccc2[N+](=O)[O-])c2ccccc2n1,20,1,38*,1,8,30
CCOC(=O)Cc1csc(N/N=C/c2ccc(Cl)cc2)n1,4,1,-2,-2,-5,/
CCC(C)n1c(=O)c(C(=O)Nc2ccccc2S(N)(=O)=O)c(O)c2ccccc21 (centres undefined),16,2,33*,3,-7,64*
CCc1nnc(NC(=O)CCC(=O)N2CCN(Cc3ccccc3)CC2)s1,-9,-2,0,1,-7,/
CCCCCCc1cc2cc(/C(N)=N/NC(=O)c3ccncc3)c(=O)oc2cc1O,-1,-1,61*,-6,3,8
CC1(C)CC[C@]2(C(=O)O)CC[C@]3(C)C(=CC[C@@H]4[C@@]5(C)CC[C@H](O)C(C)(C)[C@@H]5CC[C@]43C)[C@@H]2C1,3,-14,30*,/,-6,10
Cc1ccc(-c2cc(C(F)F)n3ncc(C(=O)Nc4c(C)nn(Cc5ccccc5Cl)c4C)c3n2)cc1,2,8,33*,11,0,-2
S=c1[nH]nc(-c2cc(-c3ccccc3)n[nH]2)n1/N=C/c1ccc(Cl)cc1,23,1,26*,2,-4,39
COC(=O)CSc1nc(-c2ccccc2)cc(-c2ccco2)c1C#N,9,1,20,2,-2,/
